The values below come from PubChem BioAssay.

Each structure is given as a SMILES string. Active and inactive are the calls of the source.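 The calls were made as follows, unless noted: active = GFP response above 150% of the DMSO level; inconclusive = fewer than 70 events counted for a yeast strain; inactive = the rest.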

Test [1] is described as follows: hit retest on RPL19A-GFP reporter strain – cell-based, S. cerevisiae, flow cytometry, cherry picks, mother/daughter gates, confirmation (AID 2270;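 active = GFP response below 50% of the DMSO control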). To be noted: 3 h, at 10 µM, stronger effect = lower value, 100 = same GFP as DMSO wells. On the technique in general: In flow cytometry, cells or beads pass a laser one at a time.
Test [2] in a line: yeast TOR pathway reporter LAP4-GFP change – cell-based, cherry picks, flow cytometry, mother/daughter gates, confirmation (AID 2271;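 active = GFP response above 150% of the DMSO control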;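 also: ratio of sample to DMSO plate mean so 100% equals DMSO level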). To be noted: S. cerevisiae LAP4-GFP strain, 3 h, at 10 µM, stronger effect = higher value, 100 means same as DMSO control. The method in brief:
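System: Alexa 633-stained baker's yeast GFP-fusion strain; quantity: 0.2 OD600 cells; timing: compound exposure 3 h at 30 °C, end-over-end rotation; detection: HT flow cytometry, GFP fluorescence channel; measure: per-gate (all, mother, daughter) GFP response vs DMSO; control set: DMSO-only negative wells, rapamycin 400 ng/mL positive wells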

Test [3] in a line: TOR pathway reporter MEP2-GFP, retest of hits – S. cerevisiae, flow cytometry GFP, cherry picks, confirmation (AID 2272;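 active = GFP response above 150% of the DMSO control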;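 also: ratio of well signal to plate DMSO mean so 100% equals DMSO level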). As to conditions: S. cerevisiae MEP2-GFP strain, 3 h, at 10 µM, stronger effect = higher value.
Test [4] is described as follows: yeast AGP1-GFP fluorescence change, single-dose – cell-based, flow cytometry, S. cerevisiae, cherry picks, confirmation (AID 2273).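 Also: median GFP channel fluorescence over the whole cell population gate.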 As to conditions: S. cerevisiae AGP1-GFP strain, 3 h, at 10 µM.
A short description of test [5]: TOR pathway CIT2 reporter hit retest – S. cerevisiae, GFP fusion, cherry picks, mother/daughter gates, confirmation (AID 2274). As to conditions: S. cerevisiae CIT2-GFP strain, flow cytometry, 3 h, at 10 µM, stronger effect = higher value.
Where [6] appears, read: measured here: daughter cell gate.
Setting [7] is: measured here: mother cell gate.
[8] abbreviates: measured here: daughter cell gate response.
Where [9] appears, read: measured here: mother cell gate response.

With `O=[N+]([O-])c1cc(Cl)c2cccnc2c1O`, the GFP response vs DMSO in test [1] is 100% (inactive); in test [1] (setting [6]), 94.9%; in test [1] (setting [7]), 102%; in test [3] it was 118% (inactive). Further, the GFP response relative to DMSO is 174% (active) in test [2], 141% in test [2] (setting [8]) and 181% in test [2] (setting [9]). In addition, the GFP response, % of DMSO in test [4] was 100% (inactive); in test [5], 99.3% (inactive); in test [5] (setting [6]), 96.4%; in test [5] (setting [7]) it was 94.5%.

For `O=C1/C(=C\c2ccc(O)c(O)c2)SC(=S)N1Cc1ccccc1`, the GFP response vs DMSO was 100% (inactive) in test [1], 99.1% in test [1] (setting [6]), 100% in test [1] (setting [7]) and 141% (inactive) in test [3]. In addition, the GFP response relative to DMSO was 116% (inactive) in test [2], 117% in test [2] (setting [8]) and 116% in test [2] (setting [9]). Further, the GFP response, % of DMSO was 97.2% (inactive) in test [4], 113% (inactive) in test [5], 119% in test [5] (setting [6]) and 108% in test [5] (setting [7]).

Consider `O=[N+]([O-])c1ccc(N2CCN(CCO)CC2)cc1Sc1ccccn1`, for which the GFP response vs DMSO in test [1] is 97.8% (inactive); in test [1] (setting [6]), 99.5%; in test [1] (setting [7]) it was 98%; in test [3], 99.3% (inactive). The results for the GFP response relative to DMSO in test [2], in test [2] (setting [8]) and in test [2] (setting [9]) were 94.1% (inactive), 96% and 95.4%, respectively. Moreover, the GFP response, % of DMSO in test [4] is 96.1% (inactive); in test [5] it was 101% (inactive); in test [5] (setting [6]), 101%; in test [5] (setting [7]), 102%.

Consider `O=C(O)c1ccccc1C(=O)Nc1ccccc1`, for which the GFP response vs DMSO is 101% (inactive) in test [1], 101% in test [1] (setting [6]), 99.5% in test [1] (setting [7]) and 96.8% (inactive) in test [3]. Further, the GFP response relative to DMSO in test [2] was 94.4% (inactive); in test [2] (setting [8]) it was 92.6%; in test [2] (setting [9]), 95.2%. Also, the GFP response, % of DMSO in test [4] was 104% (inactive); in test [5], 102% (inactive); in test [5] (setting [6]), 101%; in test [5] (setting [7]) it was 101%.

Regarding `COC(=O)c1sc(-c2ccc(C(C)(C)C)cc2)cc1NC(=O)CCC(=O)O`, the GFP response vs DMSO was 98.6% (inactive) in test [1], 97.3% in test [1] (setting [6]), 98.9% in test [1] (setting [7]) and 100% (inactive) in test [3]. The GFP response relative to DMSO in test [2] was 98.7% (inactive); in test [2] (setting [8]), 95.6%; in test [2] (setting [9]), 100%. The GFP response, % of DMSO in test [4] was 95.4% (inactive); in test [5], 97.8% (inactive); in test [5] (setting [6]), 96.5%; in test [5] (setting [7]) it was 98.7%.

On to `CCN(CC)CCCN(Cc1cc2cc3c(cc2[nH]c1=O)OCO3)C(=S)Nc1ccccc1`, for which the GFP response vs DMSO in test [1] is 87.4% (inactive); in test [1] (setting [6]), 74.2%; in test [1] (setting [7]) it was 80.4%; in test [3], 139% (inactive). The GFP response relative to DMSO in test [2] was 135% (inactive); in test [2] (setting [8]), 104%; in test [2] (setting [9]), 131%. The GFP response, % of DMSO is 133% (inactive) in test [4], 126% (inactive) in test [5], 103% in test [5] (setting [6]) and 120% in test [5] (setting [7]).

Regarding `Cc1cc(N2CCN(C(=O)c3ccco3)CC2)n2ncc(-c3ccccc3)c2n1`, the GFP response vs DMSO was 108% (inactive) in test [1], 90.8% in test [1] (setting [6]), 101% in test [1] (setting [7]) and 116% (inactive) in test [3]. The GFP response relative to DMSO in test [2] is 108% (inactive); in test [2] (setting [8]), 96%; in test [2] (setting [9]), 105%. For the same compound, the GFP response, % of DMSO in test [4] was 106% (inactive); in test [5] it was 118% (inactive); in test [5] (setting [6]) it was 95.8%; in test [5] (setting [7]), 107%.

Turning to `CCOC(=O)C1=C(Cc2ccc(F)cc2)C(=O)c2ccccc2C1=O`, the GFP response vs DMSO is 97.8% (inactive) in test [1], 99.6% in test [1] (setting [6]), 95.8% in test [1] (setting [7]) and 106% (inactive) in test [3]. Further, the GFP response relative to DMSO in test [2] was 101% (inactive); in test [2] (setting [8]), 97.9%; in test [2] (setting [9]), 104%. For the same compound, the GFP response, % of DMSO in test [4] was 92.5% (inactive); in test [5], 95% (inactive); in test [5] (setting [6]), 96.4%; in test [5] (setting [7]), 92.1%.

As for `Cc1ccc(/C=C/C(=O)NC2CCCCCCC2)o1`, the GFP response vs DMSO in test [1] was 98.8% (inactive); in test [1] (setting [6]) it was 99.4%; in test [1] (setting [7]), 98.2%; in test [3], 102% (inactive). The GFP response relative to DMSO is 125% (inactive) in test [2], 120% in test [2] (setting [8]) and 130% in test [2] (setting [9]). Further, the GFP response, % of DMSO was 90.8% (inactive) in test [4], 101% (inactive) in test [5], 105% in test [5] (setting [6]) and 97.3% in test [5] (setting [7]).

`Cc1ccccc1Sc1ncnc2onc(C)c12`: the GFP response vs DMSO in test [1] was 98.5% (inactive); in test [1] (setting [6]), 99%; in test [1] (setting [7]) it was 96.9%; in test [3], 106% (inactive). The GFP response relative to DMSO in test [2] was 97.7% (inactive); in test [2] (setting [8]), 96%; in test [2] (setting [9]) it was 97.4%. Also, the GFP response, % of DMSO in test [4] is 104% (inactive); in test [5], 98.6% (inactive); in test [5] (setting [6]), 101%; in test [5] (setting [7]) it was 98.2%.

Regarding `O=S(=O)(Nc1ccc(Br)cc1)c1cccc2nonc12`, the GFP response vs DMSO in test [1] is 97.4% (inactive); in test [1] (setting [6]), 97.5%; in test [1] (setting [7]), 98.3%; in test [3] it was 99.5% (inactive). Further, the GFP response relative to DMSO was 96.5% (inactive) in test [2], 95% in test [2] (setting [8]) and 95.6% in test [2] (setting [9]). Also, the GFP response, % of DMSO in test [4] is 93.8% (inactive); in test [5] it was 97.8% (inactive); in test [5] (setting [6]) it was 98.3%; in test [5] (setting [7]), 95.6%.

With `O=C(O)c1cccc(S(=O)(=O)N2Cc3ccccc3C2)c1`, the GFP response vs DMSO in test [1] is 96.9% (inactive); in test [1] (setting [6]), 97.3%; in test [1] (setting [7]), 95.9%; in test [3] it was 101% (inactive). Also, the GFP response relative to DMSO in test [2] is 106% (inactive); in test [2] (setting [8]) it was 101%; in test [2] (setting [9]), 108%. The GFP response, % of DMSO in test [4] was 104% (inactive); in test [5] it was 100% (inactive); in test [5] (setting [6]), 99.3%; in test [5] (setting [7]), 100%.

Regarding `COc1ccc(NC(=O)c2ccccc2NC(=O)c2ccccc2)cc1`, the GFP response vs DMSO in test [1] was 98.4% (inactive); in test [1] (setting [6]) it was 98.4%; in test [1] (setting [7]), 99.2%; in test [3], 96.2% (inactive). In addition, the figures for the GFP response relative to DMSO in test [2], in test [2] (setting [8]) and in test [2] (setting [9]) were 91.5% (inactive), 94.4% and 89.7%, respectively. In addition, the GFP response, % of DMSO in test [4] was 102% (inactive); in test [5], 103% (inactive); in test [5] (setting [6]), 101%; in test [5] (setting [7]) it was 102%.

For the compound `O=C(CCc1ccccc1)NNC(=S)NC(=O)c1ccccc1`, the GFP response vs DMSO is 106% (inactive) in test [1], 106% in test [1] (setting [6]), 107% in test [1] (setting [7]) and 116% (inactive) in test [3]. In addition, the results for the GFP response relative to DMSO in test [2], in test [2] (setting [8]) and in test [2] (setting [9]) were 186% (active), 180% and 185%, respectively. Further, the GFP response, % of DMSO in test [4] was 100% (inactive); in test [5], 106% (inactive); in test [5] (setting [6]), 113%; in test [5] (setting [7]), 100%.

For `CCN(CC)S(=O)(=O)c1ccc(O)c(C(=O)OCC(=O)NC2CCCC2)c1`, the GFP response vs DMSO in test [1] was 99.2% (inactive); in test [1] (setting [6]), 97.9%; in test [1] (setting [7]) it was 99.5%; in test [3], 96.8% (inactive). Further, the GFP response relative to DMSO in test [2] is 98.2% (inactive); in test [2] (setting [8]), 97.5%; in test [2] (setting [9]), 97.3%. For the same compound, the GFP response, % of DMSO is 102% (inactive) in test [4], 105% (inactive) in test [5], 103% in test [5] (setting [6]) and 103% in test [5] (setting [7]).

Consider `O=C(NCc1ccncc1)C12CC3CC(CC(Cl)(C3)C1)C2`, for which the GFP response vs DMSO in test [1] was 96.2% (inactive); in test [1] (setting [6]) it was 98.1%; in test [1] (setting [7]) it was 96.8%; in test [3], 99% (inactive). The values for the GFP response relative to DMSO in test [2], in test [2] (setting [8]) and in test [2] (setting [9]) were 97% (inactive), 95.9% and 96.2%, respectively. The GFP response, % of DMSO was 99.8% (inactive) in test [4], 105% (inactive) in test [5], 105% in test [5] (setting [6]) and 103% in test [5] (setting [7]).

Consider `O=c1c2c(-c3cccs3)csc2ncn1/N=C/c1ccccn1`, for which the GFP response vs DMSO in test [1] is 98.4% (inactive); in test [1] (setting [6]), 95.2%; in test [1] (setting [7]), 96.5%; in test [3], 99% (inactive). Also, the values for the GFP response relative to DMSO in test [2], in test [2] (setting [8]) and in test [2] (setting [9]) were 119% (inactive), 112% and 121%, respectively. In addition, the GFP response, % of DMSO in test [4] was 99.2% (inactive); in test [5], 91.5% (inactive); in test [5] (setting [6]), 92%; in test [5] (setting [7]), 89.5%.
